Assay results taken from ChEMBL document CHEMBL4330084, “Development of posaconazole-based analogues as hedgehog signaling pathway inhibitors” (Eur J Med Chem, 2019).
pIC50: −log10 of the molar value. Converted amounts (≈) assume the structure as drawn.

What was measured:
[1] = Inhibition of hedgehog signaling pathway in mouse ASZ cells assessed as decrease in Gli1 mRNA expression after 48 hrs by qRT-PCR analysis; assay type: cell-based
How it was run: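 Murine BCC line ASZ (Ptch+/-), 80% confluent, seeded at 10,000 cells/well in 154CF medium (2% FBS), 24 h, then serum-free medium 24 h (37°C, 5% CO2). Treated 48 h with compound at 10–0.001 μM or DMSO vehicle. Gli1 mRNA measured by qRT-PCR against actin B internal control; concentrations lowering actin B were excluded. IC50 as mean ± SEM, repeat experiments in triplicate.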

[2] = Kinetic solubility of compound in pH 7.4 PBS by LC-MS/MS analysis; assay type: physicochemical; settings: for solubility kinetic: PBS, read-out: Kinetic_solubility
How it was run: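 Kinetic solubility in PBS, pH 7.4; run by a CRO (Pharmaron or Cyprotex) under its standard protocol.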

Cytochrome P450 3A4 = Cytochrome P450 3A4 (Homo sapiens, UniProt P08684); assay: Inhibition of CYP3A4 in human liver microsomes by LC-MS/MS analysis
Sequence of Cytochrome P450 3A4 (P08684 whole entry): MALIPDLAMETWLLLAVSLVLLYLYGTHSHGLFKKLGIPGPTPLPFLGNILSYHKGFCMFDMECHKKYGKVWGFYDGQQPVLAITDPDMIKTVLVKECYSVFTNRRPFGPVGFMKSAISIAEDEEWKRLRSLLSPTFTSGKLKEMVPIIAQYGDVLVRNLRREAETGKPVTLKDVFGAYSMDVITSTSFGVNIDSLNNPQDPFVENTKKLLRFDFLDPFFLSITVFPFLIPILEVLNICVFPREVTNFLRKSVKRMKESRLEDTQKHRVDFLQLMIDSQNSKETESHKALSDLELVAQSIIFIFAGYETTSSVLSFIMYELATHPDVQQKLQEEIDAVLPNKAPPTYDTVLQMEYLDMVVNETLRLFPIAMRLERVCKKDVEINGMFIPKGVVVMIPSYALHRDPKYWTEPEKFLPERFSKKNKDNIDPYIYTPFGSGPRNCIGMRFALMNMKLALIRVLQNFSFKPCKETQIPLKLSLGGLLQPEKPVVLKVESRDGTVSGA

hERG (KCNH2) = hERG (KCNH2) (Homo sapiens, UniProt Q12809); assay: Inhibition of human ERG expressed in CHO cells at 25 uM by electrophysiology assay relative to control; assay type: cell-based; settings: CHO cells expressing human ERG
Sequence of hERG (KCNH2) (Q12809 whole entry): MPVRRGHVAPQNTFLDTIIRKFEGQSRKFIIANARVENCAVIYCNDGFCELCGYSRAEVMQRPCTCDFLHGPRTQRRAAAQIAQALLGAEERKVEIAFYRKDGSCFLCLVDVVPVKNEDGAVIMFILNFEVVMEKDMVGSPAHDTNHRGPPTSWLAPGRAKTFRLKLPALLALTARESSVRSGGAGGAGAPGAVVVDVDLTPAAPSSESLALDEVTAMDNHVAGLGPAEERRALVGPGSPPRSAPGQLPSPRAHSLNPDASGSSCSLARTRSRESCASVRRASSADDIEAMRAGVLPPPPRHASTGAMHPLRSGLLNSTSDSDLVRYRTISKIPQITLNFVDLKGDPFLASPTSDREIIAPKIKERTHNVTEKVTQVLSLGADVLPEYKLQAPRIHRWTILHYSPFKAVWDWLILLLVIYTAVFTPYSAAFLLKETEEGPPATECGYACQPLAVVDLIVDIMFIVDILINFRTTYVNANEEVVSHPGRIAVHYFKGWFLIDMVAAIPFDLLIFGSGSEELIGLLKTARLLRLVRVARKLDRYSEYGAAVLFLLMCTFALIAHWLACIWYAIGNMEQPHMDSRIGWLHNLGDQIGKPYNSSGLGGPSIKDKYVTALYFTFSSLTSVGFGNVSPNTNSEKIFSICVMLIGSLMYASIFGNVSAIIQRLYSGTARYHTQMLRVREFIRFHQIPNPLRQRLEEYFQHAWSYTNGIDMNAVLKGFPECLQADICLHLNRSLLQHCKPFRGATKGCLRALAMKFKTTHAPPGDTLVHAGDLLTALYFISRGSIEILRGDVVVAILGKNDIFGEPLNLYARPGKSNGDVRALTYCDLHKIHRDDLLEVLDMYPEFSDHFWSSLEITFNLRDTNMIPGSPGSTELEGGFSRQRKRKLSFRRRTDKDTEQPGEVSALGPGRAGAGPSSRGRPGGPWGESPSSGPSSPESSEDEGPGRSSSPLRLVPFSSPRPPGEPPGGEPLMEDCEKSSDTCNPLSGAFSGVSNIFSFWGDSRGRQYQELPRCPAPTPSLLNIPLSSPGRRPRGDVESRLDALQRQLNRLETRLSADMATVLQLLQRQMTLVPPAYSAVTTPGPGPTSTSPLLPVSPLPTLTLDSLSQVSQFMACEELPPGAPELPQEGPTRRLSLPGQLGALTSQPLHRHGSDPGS

Mus musculus [3] = species: Mus musculus; assay: Inhibition of hedgehog signaling pathway in hedgehog-dependent mouse Ptch-CKO cells assessed as inhibition of cell growth
[4] = Half life in human liver microsomes at 1 uM by LC-MS/MS analysis
[5] = human, microsomes, 1 µM
Mus musculus [6] = species: Mus musculus; assay: Potency index, ratio of IC50 for PSZ to IC50 for test compound for inhibition of hedgehog signaling pathway in mouse ASZ cells assessed as decrease in Gli1 mRNA expression after 48 hrs by qRT-PCR analysis; assay type: cell-based

Row | SMILES | pIC50 [1] | solubility kinetic [2] | t1/2 [4] | other results
1 | C[C@]1(c2ccc(F)cc2F)C[C@H](COc2ccc(N3CCN(c4ccc(NC(=O)Oc5ccccc5)cc4)CC3)cc2)CO1 | < 5.00 | – | – | –
2 | C[C@]1(c2ccc(F)cc2F)C[C@H](COc2ccc(N3CCN(c4ccc(-n5cnn(CCC(=O)O)c5=O)cc4)CC3)cc2)CO1 | 7.49 | – | – | –
3 | CC1(c2ccc(Cl)cc2Cl)OCC(COc2ccc(N3CCN(c4ccc(-n5cnn(CCC(=O)O)c5=O)cc4)CC3)cc2)O1 (centres undefined) | 7.92 | 0.781 µM (≈ 0.511 µg/mL) | – | pIC50 (Cytochrome P450 3A4): < 4.70; inhibition at 25 µM (hERG (KCNH2)): 3.6%
4 | CCC(C)n1ncn(-c2ccc(N3CCN(c4ccc(OCC5COC(Cn6cncn6)(c6ccc(Cl)cc6Cl)O5)cc4)CC3)cc2)c1=O (centres undefined) [ITRACONAZOLE] | – | 0.8 µM (≈ 0.565 µg/mL) | 0.45 h | inhibition at 25 µM (hERG (KCNH2)): < 1%
5 | CC[C@@H]([C@H](C)O)n1ncn(-c2ccc(N3CCN(c4ccc(OC[C@@H]5CO[C@@](Cn6cncn6)(c6ccc(F)cc6F)C5)cc4)CC3)cc2)c1=O [POSACONAZOLE] | 6.30 | – | 1.8 h | Kinetic_solubility ([2]; buffer): 0.781 µM; CLH [5]: 21.5 µL/min/mg; inhibition at 25 µM (hERG (KCNH2)): 14.7%
6 | CC(=O)c1cccc(C(=O)Nc2ccc(N3CCN(c4ccc(OC[C@@H]5CO[C@@](C)(c6ccc(F)cc6F)C5)cc4)CC3)cc2)c1 | 7.62 | 3.13 µM (≈ 1.96 µg/mL) | 1.92 h | pIC50 (Cytochrome P450 3A4): < 4.70; CLH [5]: 20 µL/min/mg; inhibition at 25 µM (hERG (KCNH2)): 4.2%
7 | C[C@]1(c2ccc(F)cc2F)C[C@H](COc2ccc(N3CCN(c4ccc(-n5cnn(CCCO)c5=O)cc4)CC3)cc2)CO1 | 7.70 | 1.56 µM (≈ 0.945 µg/mL) | – | –

Now from value to compound, other results behind:

Row | pIC50 [1] | solubility kinetic [2] | t1/2 [4] | SMILES | other results
8 | 6.66 | – | – | C[C@]1(c2ccc(F)cc2F)C[C@H](COc2ccc(N3CCN(c4ccc(NC(=O)NN)cc4)CC3)cc2)CO1 | –
9 | 6.72 | – | – | C[C@]1(c2ccc(F)cc2F)C[C@H](COc2ccc(N3CCN(c4ccc(-n5cn[nH]c5=O)cc4)CC3)cc2)CO1 | –
10 | < 5.00 | 1.56 µM (≈ 0.912 µg/mL) | – | C[C@]1(c2ccc(F)cc2F)C[C@H](COc2ccc(N3CCN(c4ccc(NC(=O)c5cccnc5)cc4)CC3)cc2)CO1 | –
11 | 6.82 | – | – | C[C@]1(c2ccc(F)cc2F)C[C@H](COc2ccc(N3CCN(c4ccc(-n5cnn(CC(=O)O)c5=O)cc4)CC3)cc2)CO1 | –
12 | 6.48 | – | – | C[C@]1(c2ccc(F)cc2F)C[C@H](COc2ccc(N3CCN(c4ccc(N)cc4)CC3)cc2)CO1 | –
13 | 6.72 | – | 1.03 h | CC[C@@H](C)n1ncn(-c2ccc(N3CCN(c4ccc(OC[C@@H]5CO[C@@](C)(c6ccc(F)cc6F)C5)cc4)CC3)cc2)c1=O | pIC50 (Cytochrome P450 3A4): < 4.70; GI50 (Mus musculus [3]): 0.61 µM; CLH [5]: 37.4 µL/min/mg; Ratio IC50 (Mus musculus [6]): 2.5
14 | 6.72 | 3.13 µM (≈ 1.88 µg/mL) | > 3 h | C[C@]1(c2ccc(F)cc2F)C[C@H](COc2ccc(N3CCN(c4ccc(NC(=O)c5cccc(O)c5)cc4)CC3)cc2)CO1 | CLH [5]: 2.23 µL/min/mg
15 | 6.13 | – | – | C[C@]1(c2ccc(F)cc2F)C[C@H](COc2ccc(N3CCN(c4ccc([N+](=O)[O-])cc4)CC3)cc2)CO1 | –
